Assay results taken from ChEMBL document CHEMBL3085762, “Expeditious synthesis, enantiomeric resolution, and enantiomer functional characterization of (4-(4-bromophenyl)-3a,4,5,9b-tetrahydro-3H-cyclopenta[c]quinoline-8-sulfonamide (4BP-TQS): an allosteric agonist-positive allosteric modulator of α7 nicotinic acetylcholine receptors” (J Med Chem, 2013).
Active and inactive are the calls of the source. The calls are words filed in the database; no cut-off is given here.

Legend:
Type in all cases: cell-based
[1] = target: T1, Neuronal acetylcholine receptor subunit alpha-7 (Homo sapiens, UniProt P36544); test: Potency index, ratio of ACh EC50 to compound EC50 for human alpha7 nAChR expressed in Xenopus oocytes
T1 sequence (P36544 whole entry): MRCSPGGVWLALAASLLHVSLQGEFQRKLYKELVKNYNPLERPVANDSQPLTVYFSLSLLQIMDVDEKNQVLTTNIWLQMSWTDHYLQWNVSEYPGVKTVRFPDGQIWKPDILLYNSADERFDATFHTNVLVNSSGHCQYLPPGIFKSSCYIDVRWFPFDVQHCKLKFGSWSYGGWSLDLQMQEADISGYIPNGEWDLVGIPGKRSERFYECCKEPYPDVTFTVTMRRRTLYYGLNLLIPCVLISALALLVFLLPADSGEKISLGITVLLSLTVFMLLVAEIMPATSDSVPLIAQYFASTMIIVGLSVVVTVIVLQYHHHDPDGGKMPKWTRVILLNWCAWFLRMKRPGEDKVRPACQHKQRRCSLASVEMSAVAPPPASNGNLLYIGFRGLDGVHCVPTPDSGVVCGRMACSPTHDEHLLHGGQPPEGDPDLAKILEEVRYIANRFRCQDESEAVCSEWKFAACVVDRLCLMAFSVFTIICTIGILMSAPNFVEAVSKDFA

[2] = target: T1, Neuronal acetylcholine receptor subunit alpha-7; test: Agonist activity at human alpha7 nAChR expressed in Xenopus oocytes at 60 uM after 5 mins by two-electrode voltage clamp method relative to ACh
[3] = target: T1, Neuronal acetylcholine receptor subunit alpha-7; test: Positive allosteric modulation of human alpha7 nAChR expressed in Xenopus oocytes assessed as potentiation of ACh-induced response at 30 uM measured over 5 mins by two-electrode voltage clamp method in presence of choline
Method in brief: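 α7-expressing Xenopus oocytes get control 60 μM ACh applications, then 300 μM choline together with 30 μM drug (racemate or single enantiomer). Potentiation is measured by two-electrode voltage clamp and normalized to the initial ACh controls.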

[4] = target: T1, Neuronal acetylcholine receptor subunit alpha-7; test: Positive allosteric modulation of human alpha7 nAChR expressed in Xenopus oocytes assessed as potentiation of ACh-induced response at 10 uM measured over 120 secs by two-electrode voltage clamp method
[5] = target: T1, Neuronal acetylcholine receptor subunit alpha-7; test: Allosteric agonist activity at human alpha7 nAChR expressed in Xenopus oocytes at 10 uM measured over 120 secs by two-electrode voltage clamp method
Method in brief: (§1)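 Xenopus oocytes expressing human α7 receive control 60 μM ACh, then 10 μM drug alone or with 10 μM of the other enantiomer. Pre-incubation is 30 s or 5 min, followed by ACh to assess potentiation. Responses are measured over a 120-second interval from the start of drug application. Potentiation is followed over 20 minutes. Two-electrode voltage clamp.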

[6] = target: T1, Neuronal acetylcholine receptor subunit alpha-7; test: Positive allosteric modulation of human alpha7 nAChR expressed in Xenopus oocytes assessed as potentiation of ACh-induced response at 10 uM treated 4 mins prior to ACh addition by two-electrode voltage clamp method
[7] = target: T1, Neuronal acetylcholine receptor subunit alpha-7; test: Positive allosteric modulation of human alpha7 nAChR expressed in Xenopus oocytes assessed as potentiation of ACh-induced response at 10 uM preincubated for 5 mins measured over 20 mins by two-electrode voltage clamp method; method in brief: as §1
[8] = target: T1, Neuronal acetylcholine receptor subunit alpha-7; test: Positive allosteric modulation of human alpha7 nAChR expressed in Xenopus oocytes assessed as potentiation of ACh-induced response after 20 secs by two-electrode voltage clamp method
[9] = target: T1, Neuronal acetylcholine receptor subunit alpha-7; test: Allosteric agonist activity at human alpha7 nAChR expressed in Xenopus oocytes after 20 secs by two-electrode voltage clamp method
Method in brief: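 Human α7 nAChR in Xenopus oocytes under two-electrode voltage clamp. Control applications of 60 μM ACh come first, then a standard 20-second drug application over a range of concentrations. Net-charge response is normalized to the mean of the two initial ACh controls. At least four oocytes per condition. EC50 is taken from the concentration-response curve.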

[10] = target: T1, Neuronal acetylcholine receptor subunit alpha-7; test: Allosteric agonist activity at human alpha7 nAChR expressed in Xenopus oocytes at 10 uM preincubated for 5 mins by two-electrode voltage clamp method; method in brief: as §1

Compound	Ratio EC50 [1]	fold change (FC) [2]	Activity [3]	Activity [4]	Activity [5]	Activity [6]	Activity [7]	Activity [8]	EC50 [9] [µM]	Activity [10]
NS(=O)(=O)c1ccc2c(c1)[C@H]1C=CC[C@H]1C(c1ccc(Br)cc1)N2 (mixture of isomers)	8	45	Active	–	–	–	–	–	–	–
NS(=O)(=O)c1ccc2c(c1)[C@@H]1C=CC[C@@H]1[C@H](c1ccc(Br)cc1)N2	–	–	–	inactive	inactive	–	–	–	–	–
NS(=O)(=O)c1ccc2c(c1)[C@H]1C=CC[C@H]1[C@@H](c1ccc(Br)cc1)N2	–	–	Active	–	Active	Active	Active	Dose-dependent effect	28	Active
